Experimental data as given in ChEMBL document CHEMBL2169760 (J Med Chem, 2012).
Blank lines part the entries; values can stand above or below the molecule they belong to. Activity calls are given as the source filed them. The rule behind the calls is not given here.

Key:
Adenosine receptor A3 = molecular target: T1, Adenosine receptor A3 (Homo sapiens, UniProt P0DMS8); test: Displacement of [125I]I-AB-MECA from human A3 adenosine receptor expressed in CHO cells after 60 min Packard Cobra 2 gamma-counter; type: cell-based
T1 sequence (P0DMS8 whole entry): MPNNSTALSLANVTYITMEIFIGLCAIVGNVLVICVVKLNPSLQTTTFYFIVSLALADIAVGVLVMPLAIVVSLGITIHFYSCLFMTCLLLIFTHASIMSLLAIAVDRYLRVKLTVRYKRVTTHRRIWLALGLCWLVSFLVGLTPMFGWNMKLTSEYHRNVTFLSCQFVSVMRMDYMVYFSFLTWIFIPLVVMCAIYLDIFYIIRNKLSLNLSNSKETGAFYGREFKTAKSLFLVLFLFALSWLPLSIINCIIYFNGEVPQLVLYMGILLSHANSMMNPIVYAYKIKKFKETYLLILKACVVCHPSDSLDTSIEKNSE

Adenosine receptor A2a [1] = molecular target: T2, Adenosine receptor A2a (Homo sapiens, UniProt P29274); test: Displacement of [3H]CGS21680 from human A2a adenosine receptor expressed in HEK293 cells at 10 uM after 60 min by Perkin Elmer Liquid Scintillation Analyzer; type: cell-based
T2 sequence (P29274 whole entry): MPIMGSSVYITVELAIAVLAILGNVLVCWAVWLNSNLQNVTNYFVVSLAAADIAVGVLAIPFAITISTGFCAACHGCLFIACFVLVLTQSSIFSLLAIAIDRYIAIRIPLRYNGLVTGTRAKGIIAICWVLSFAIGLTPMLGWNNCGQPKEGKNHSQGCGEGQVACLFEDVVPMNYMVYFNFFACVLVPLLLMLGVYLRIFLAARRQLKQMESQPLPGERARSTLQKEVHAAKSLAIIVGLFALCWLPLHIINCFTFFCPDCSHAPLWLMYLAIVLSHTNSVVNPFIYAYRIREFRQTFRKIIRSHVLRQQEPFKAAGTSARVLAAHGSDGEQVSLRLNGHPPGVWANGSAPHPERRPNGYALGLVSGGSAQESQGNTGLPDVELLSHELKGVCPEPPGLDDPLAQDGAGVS

Adenosine receptor A1 = molecular target: T3, Adenosine receptor A1 (Homo sapiens, UniProt P30542); test: Displacement of [3H]R-PIA from human A1 adenosine receptor expressed in CHO cells after 60 min by Perkin Elmer Liquid Scintillation Analyzer; type: cell-based
T3 sequence (P30542 whole entry): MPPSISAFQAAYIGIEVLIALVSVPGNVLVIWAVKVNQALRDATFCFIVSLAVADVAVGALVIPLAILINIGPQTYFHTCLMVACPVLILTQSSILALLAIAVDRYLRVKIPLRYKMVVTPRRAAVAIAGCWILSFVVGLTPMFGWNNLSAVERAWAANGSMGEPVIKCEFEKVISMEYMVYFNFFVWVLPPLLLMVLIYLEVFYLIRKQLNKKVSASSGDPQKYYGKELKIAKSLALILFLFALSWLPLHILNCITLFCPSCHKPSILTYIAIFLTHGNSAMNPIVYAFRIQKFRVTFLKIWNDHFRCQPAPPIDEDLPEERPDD

[2] = molecular target: T4, Adenosine receptor A1 (Homo sapiens) (UniProt P30542); test: Activity at human A1 adenosine receptor expressed in CHO cells assessed as inhibition of forskolin-stimulated cAMP production at 10 uM after 30 min; type: functional, cell-based
T4 sequence (whole entry): T3 sequence (P30542 whole entry)

[3] = molecular target: Adenosine receptors; A1 & A3 (Homo sapiens) (UniProt P30542+P0DMS8); test: Selectivity ratio of Ki for human A3 adenosine receptor to Ki for human A1 adenosine receptor
Adenosine receptor A2a [4] = molecular target: T2, Adenosine receptor A2a; test: Displacement of [3H]CGS21680 from human A2a adenosine receptor expressed in HEK293 cells after 60 min by Perkin Elmer Liquid Scintillation Analyzer; type: cell-based
Homo sapiens = species on record: Homo sapiens; test: Selectivity ratio of Ki for human A2a adenosine receptor to Ki for human A1 adenosine receptor
[5] = molecular target: T4, Adenosine receptor A1 (Homo sapiens); test: Displacement of [3H]R-PIA from human A1 adenosine receptor expressed in CHO cells at 10 uM after 60 min by Perkin Elmer Liquid Scintillation Analyzer; type: cell-based
Mus musculus [6] = test: Anticonvulsant activity in CF-1 albino mouse assessed as protection against subcutaneous metrazol-induced seizures at 1 mg/kg, ip; type: functional, organism-based; parameters: dose 1 mg/kg
Summary of the method: (§1)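 Dosed i.p. at 0.01 ml/g from a DMSO stock diluted to 10% DMSO (v/v) final. Single doses tested in traditional MES or s.c. metrazol seizure tests at the time of peak effect. Scored qualitatively as number of animals protected from convulsions (groups of 4–8).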

Mus musculus [7] = test: Anticonvulsant activity in CF-1 albino mouse assessed as protection against subcutaneous metrazol-induced seizures at 3 mg/kg, ip; type: functional, organism-based; parameters: dose 3 mg/kg; summary of the method: as §1
Mus musculus [8] = test: Anticonvulsant activity in CF-1 albino mouse assessed as protection against maximal electroshock-induced seizures at 2 mg/kg, ip by MES test; type: functional, organism-based; parameters: dose 2 mg/kg; summary of the method: as §1
Mus musculus [9] = test: Anticonvulsant activity in CF-1 albino mouse assessed as protection against maximal electroshock-induced seizures at 1 mg/kg, ip by MES test; type: functional, organism-based; parameters: dose 1 mg/kg; summary of the method: as §1
Mus musculus [10] = test: Anticonvulsant activity in CF-1 albino mouse assessed as protection against maximal electroshock-induced seizures at 3 mg/kg, ip by MES test; type: functional, organism-based; parameters: dose 3 mg/kg; summary of the method: as §1
Mus musculus [11] = test: Anticonvulsant activity in ip dosed CF-1 albino mouse assessed as protection against 6 Hz psychomotor seizure after 1 hr by minimal clonic seizure test; type: functional; conditions: CF-1, ip
Summary of the method: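 Corneal 6 Hz stimulation (32 mA, 3 s, CC97) applied 1 h post-dose (time of peak effect). Absence of minimal clonic/automatistic behavior counted as protection.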

Mus musculus [12] = test: Toxicity in ip dosed CF-1 albino mouse assessed as behavioral changes after 4 hrs by rotarod test; type: organism-based; conditions: in vivo
Mus musculus [13] = test: Toxicity in ip dosed CF-1 albino mouse assessed as behavioral changes by rotarod test; type: organism-based; conditions: in vivo
Mus musculus [14] = test: Anticonvulsant activity in ip dosed CF-1 albino mouse administered as single dose after 1 hr by corneal kindled mouse test; type: functional, organism-based
Summary of the method: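 Mice corneally kindled twice daily (3 mA, 3 s, about 12 days, tetracaine/saline drop before each stimulation) and re-stimulated the day before testing. Single i.p. dose given (n = 4 or 8), then challenged with 3 mA for 3 s at 1 h post-injection. EC50 (±SE) determined.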

SMILES: O[C@@H]1[C@H](O)[C@@H]2C[C@@H]2[C@H]1n1cnc2c(NC(C3CC3)C3CC3)ncnc21
Ki (Adenosine receptor A3): 17 nM
inhibition (Adenosine receptor A2a [1]): 38%
Ki (Adenosine receptor A1): 56.1 nM

SMILES: O[C@@H]1[C@H](O)[C@@H]2C[C@@H]2[C@H]1n1cnc2c(N[C@@H](c3ccccc3)C3CC3)nc(Cl)nc21
inhibition [2]: -7.4%
Ki (Adenosine receptor A3): 790 nM
inhibition (Adenosine receptor A2a [1]): 46%
Ki (Adenosine receptor A1): 3000 nM

SMILES: O[C@@H]1[C@H](O)[C@@H]2C[C@@H]2[C@H]1n1cnc2c(N[C@@H](CC3CC3)C3CC3)nc(Cl)nc21
inhibition [2]: 24%

SMILES: O[C@@H]1[C@H](O)[C@@H]2C[C@@H]2[C@H]1n1cnc2c(NCC(C3CC3)C3CC3)nc(Cl)nc21
inhibition [2]: -9%
inhibition (Adenosine receptor A2a [1]): 45%

SMILES: O[C@@H]1[C@H](O)[C@@H]2C[C@@H]2[C@H]1n1cnc2c(N[C@H](C3CCC3)C3CC3)nc(Cl)nc21
Ratio Ki [3]: 23
inhibition [2]: 18.1%
Ki (Adenosine receptor A3): 2790 nM
Ki (Adenosine receptor A2a [4]): 6450 nM
Ki (Adenosine receptor A1): 120 nM
Ratio Ki (Homo sapiens): 53

SMILES: OC[C@H]1O[C@@H](n2cnc3c(NC4CCCC4)ncnc32)[C@H](O)[C@@H]1O
inhibition [2]: 100%

SMILES: O[C@@H]1[C@H](O)[C@@H]2C[C@@H]2[C@H]1n1cnc2c(N[C@@H](C3CCC3)C3CC3)nc(Cl)nc21
inhibition [2]: 33.4%
Ki (Adenosine receptor A3): 2930 nM
Ki (Adenosine receptor A2a [4]): 5470 nM
Ki (Adenosine receptor A1): 270 nM

SMILES: O[C@@H]1[C@H](O)[C@@H]2C[C@@H]2[C@H]1n1cnc2c(NC(C3CCCC3)C3CCCC3)nc(Cl)nc21
inhibition [5]: 34%

SMILES: O[C@@H]1[C@H](O)[C@@H]2C[C@@H]2[C@H]1n1cnc2c(N[C@H](c3ccccc3)C3CC3)nc(Cl)nc21
inhibition [2]: -2.4%
Ki (Adenosine receptor A3): 2200 nM
inhibition (Adenosine receptor A2a [1]): 36%
inhibition [5]: 50%

SMILES: COC(=O)c1cnn(-c2nc(NC(C3CC3)C3CC3)c3ncn([C@H]4[C@H](O)[C@H](O)[C@@H]5C[C@@H]54)c3n2)c1
Ki (Adenosine receptor A3): 490 nM
Ki (Adenosine receptor A2a [4]): 4110 nM
Ki (Adenosine receptor A1): 730 nM

SMILES: NCCNC(=O)Cc1ccc(NC(=O)Cc2ccc(Nc3ncnc4c3ncn4[C@@H]3O[C@H](CO)[C@@H](O)[C@H]3O)cc2)cc1
Activity (Mus musculus [6]): inactive
Activity (Mus musculus [7]): inactive
Activity (Mus musculus [8]): inactive
Activity (Mus musculus [9]): inactive
Activity (Mus musculus [10]): inactive
ED50 (Mus musculus [11]): 0.03 mg/kg
TD50 (Mus musculus [12]): 0.14 mg/kg
inhibition [2]: 94%
Ki (Adenosine receptor A3): 12.4 nM

SMILES: O[C@@H]1[C@H](O)[C@@H]2C[C@@H]2[C@H]1n1cnc2c(NC(C3CC3)C3CC3)nc(Cl)nc21
Activity (Mus musculus [6]): inactive
Activity (Mus musculus [7]): inactive
Activity (Mus musculus [8]): inactive
Activity (Mus musculus [9]): inactive
Activity (Mus musculus [10]): inactive
ED50 (Mus musculus [11]): 2.74 mg/kg
TD50 (Mus musculus [13]): > 30 mg/kg
EC50 (Mus musculus [14]): 1.79 mg/kg

SMILES: OC[C@H]1O[C@@H](n2cnc3c(NC4CCCC4)nc(Cl)nc32)[C@H](O)[C@@H]1O
Activity (Mus musculus [6]): inactive
Activity (Mus musculus [7]): inactive
Activity (Mus musculus [8]): inactive
Activity (Mus musculus [9]): inactive
Activity (Mus musculus [10]): inactive
ED50 (Mus musculus [11]): 0.12 mg/kg

Now from value to molecule:

inhibition [2]: 18.4%
SMILES: O[C@@H]1[C@H](O)[C@@H]2C[C@@H]2[C@H]1n1cnc2c(N[C@H](CC3CC3)C3CC3)nc(Cl)nc21

Ki (Adenosine receptor A3): 182 nM
Ki (Adenosine receptor A2a [4]): 2230 nM
Ki (Adenosine receptor A1): 488 nM
SMILES: O[C@@H]1[C@H](O)[C@@H]2C[C@@H]2[C@H]1n1cnc2c(NC(C3CC3)C3CC3)nc(I)nc21

Ki (Adenosine receptor A3): 640 nM
inhibition (Adenosine receptor A2a [1]): 17%
Ki (Adenosine receptor A1): 1080 nM
SMILES: O=C(O)c1cnn(-c2nc(NC(C3CC3)C3CC3)c3ncn([C@H]4[C@H](O)[C@H](O)[C@@H]5C[C@@H]54)c3n2)c1

Ki (Adenosine receptor A3): 70 nM
inhibition (Adenosine receptor A2a [1]): 43%
Ki (Adenosine receptor A1): 210 nM
SMILES: NNc1nc(NC(C2CC2)C2CC2)c2ncn([C@H]3[C@H](O)[C@H](O)[C@@H]4C[C@@H]43)c2n1

inhibition [2]: 33.8%
SMILES: CC(C)[C@@H](Nc1nc(Cl)nc2c1ncn2[C@H]1[C@H](O)[C@H](O)[C@@H]2C[C@@H]21)C1CC1

inhibition [2]: 57.9%
SMILES: CC[C@H](Nc1nc(Cl)nc2c1ncn2[C@H]1[C@H](O)[C@H](O)[C@@H]2C[C@@H]21)C1CC1

inhibition [2]: 37.3%
SMILES: CC[C@@H](Nc1nc(Cl)nc2c1ncn2[C@H]1[C@H](O)[C@H](O)[C@@H]2C[C@@H]21)C1CC1

inhibition [2]: 20.8%
SMILES: CC(C)[C@H](Nc1nc(Cl)nc2c1ncn2[C@H]1[C@H](O)[C@H](O)[C@@H]2C[C@@H]21)C1CC1
